From ChEMBL document CHEMBL3351568, “2-Aminobenzoxazole ligands of the hepatitis C virus internal ribosome entry site” (Bioorg Med Chem Lett, 2014) come the findings set out here.

The target of the assay is Internal ribosome entry site (IRES). Description: Binding affinity to HCV cyanine dye-labeled IRES subdomain 2a RNA by FRET assay in presence of tRNA. The arrangement: species or system Hepacivirus hominis. An outline of the steps: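 IRES subdomain IIa RNA target binding by FRET, following a previously described method. Compounds were titrated in triplicate experiments, and the data were averaged. EC50 came from fitting a single-site binding dose-response curve to the averaged data.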

Turning to `CN(C)CCCNc1nc2ccc(N)cc2o1`, the EC50 (usually the concentration giving half of the maximal effect) came out at 120 µM.
As for `CN(C)CCCNc1ccc2nc(NCCCN(C)C)oc2c1`, the EC50 came to 63 µM.
Take `Nc1nc2ccc(Nc3ccccc3)cc2o1`: the EC50 worked out at 90 µM.
For the molecule `Nc1nc2ccc(NCc3ccccc3)cc2o1`, the EC50 was 27 µM.
`CN(C)CCNc1nc2ccc(N)cc2o1`: the EC50 came out at 500 µM.
Turning to `CN(CCC(=O)N(C)C)Cc1cccc2nc(N)oc12`, the EC50 came out at 600 µM.
For the molecule `CN(C)CCCNc1ccc2nc(N)oc2c1`, the half-maximal effective concentration (EC50) came to 25 µM.
For the molecule `Nc1ccc2nc(NCCN3CCCCC3)oc2c1`, the EC50 was 88 µM.
With `CN(C)CCCNc1nc2cccc(N)c2o1` the figure was 31 µM; with `CN(C)CCCNc1nc2cc(N)ccc2o1`, 52 µM; with `Nc1ccc2nc(NCCCN3CCOCC3)oc2c1`, 43 µM.
`Nc1ccc2nc(NCCCN3CCCCC3)oc2c1`: the EC50 came out at 47 µM.
As to `CN(C)CCCNc1nc2ccccc2o1`, the EC50 was determined as 110 µM.
Turning to `CN(C)CCN(C)Cc1cccc2nc(N)oc12`, the EC50 is 190 µM.
